Measurements: ChEMBL document CHEMBL5029184, “Colloidal Aggregators in Biochemical SARS-CoV-2 Repurposing Screens” (J Med Chem, 2021)

Assays:
Sus scrofa [1] = species on record: Sus scrofa; test: Inhibition of porcine heart malate dehydrogenase assessed as critical aggregation concentration preincubated for 5 min followed by nicotinamide adenine dinucleotide addition and monitered for 90 sec by spectrophotometric method; format: tissue-based
[2] = Inhibition of SARS-COV2 main protease; parameters: species or system Severe acute respiratory syndrome coronavirus 2
Sus scrofa [3] = species on record: Sus scrofa; test: Inhibition of porcine heart malate dehydrogenase assessed as reduction in enzyme inhibition at 3 times IC50 preincubated for 5 min followed by nicotinamide adenine dinucleotide addition and monitered for 90 sec in presence of 0.01% Triton-X100 by spectrophotometric method relative to control; format: tissue-based; parameters: scale not given: the % may be the effect or the level left
Procedure, shortened: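 After a 5 min room-temperature incubation, the rate was read over 90 s and compared with the negative control. The value is the percent change in inhibition with detergent; triplicate.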

[4] = Inhibition of porcine heart malate dehydrogenase preincubated for 5 min followed by nicotinamide adenine dinucleotide addition and monitered for 90 sec by spectrophotometric method; format: tissue-based, Sus scrofa
Procedure, shortened: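 Porcine heart MDH was used at 2 nM final in 50 mM KPi pH 7 at room temperature. Compound was added from 100× DMSO stock (1% DMSO final) and incubated 5 min. Reactions were followed 90 s spectrophotometrically, with initial rates divided by the negative-control rate. Concentration–response used three replicates per concentration to give IC50 and Hill slope.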

[5] = target: T1, Angiotensin-converting enzyme 2 (Homo sapiens, UniProt Q9BYF1); test: Inhibition of recombinant SARS-COV2 His-tagged S-RBD binding to recombinant human ACE2 expressed in HEK293T cells incubated for 0.5 hrs by alpha screen assay; format: cell-based
T1 sequence (Q9BYF1 whole entry, the tested form may be a part): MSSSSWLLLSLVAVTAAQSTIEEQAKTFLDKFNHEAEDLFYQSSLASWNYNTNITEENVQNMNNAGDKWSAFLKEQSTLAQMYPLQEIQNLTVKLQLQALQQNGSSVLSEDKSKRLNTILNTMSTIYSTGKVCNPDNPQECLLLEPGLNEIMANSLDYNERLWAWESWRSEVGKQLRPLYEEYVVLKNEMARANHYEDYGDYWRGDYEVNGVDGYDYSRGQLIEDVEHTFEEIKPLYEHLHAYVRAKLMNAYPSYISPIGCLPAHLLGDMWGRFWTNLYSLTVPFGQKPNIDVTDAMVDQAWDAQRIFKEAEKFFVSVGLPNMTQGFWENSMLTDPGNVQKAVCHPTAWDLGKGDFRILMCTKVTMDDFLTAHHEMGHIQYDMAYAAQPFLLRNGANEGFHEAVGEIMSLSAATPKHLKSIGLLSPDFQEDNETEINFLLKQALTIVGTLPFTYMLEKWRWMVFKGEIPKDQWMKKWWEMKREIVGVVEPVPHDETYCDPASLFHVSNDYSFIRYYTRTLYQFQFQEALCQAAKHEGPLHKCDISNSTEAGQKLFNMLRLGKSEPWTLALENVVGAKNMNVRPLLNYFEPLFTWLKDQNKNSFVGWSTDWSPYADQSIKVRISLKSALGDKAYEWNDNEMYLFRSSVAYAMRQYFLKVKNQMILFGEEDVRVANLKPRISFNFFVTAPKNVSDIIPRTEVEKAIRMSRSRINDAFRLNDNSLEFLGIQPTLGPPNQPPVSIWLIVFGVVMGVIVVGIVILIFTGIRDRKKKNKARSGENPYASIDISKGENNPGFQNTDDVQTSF

[6] = Inhibition of SARS CoV2 C-terminal His6-tagged 3CL protease (3264 to 3569 residues) expressed in Escherichia coli BL21 DE3 using rr-K(MCA)-ATLQAIAS-K(DNP)-COOH preincubated for 1 hr followed by substrate addition and measured after 1 hr in presence of 0.05% Tween-20; parameters: species or system Severe acute respiratory syndrome coronavirus 2
Procedure, shortened: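 Purified recombinant 3CL-Pro at 50 nM final with quenched fluorogenic peptide at 10 μM final (KM), in 20 mM Tris, 150 mM NaCl, 1 mM EDTA, 1 mM DTT, 0.05% Tween-20, pH 7.4. Drug and enzyme were preincubated 1 h at 37 °C, then substrate was added and fluorescence followed 1 h.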

[7] = Inhibition of SARS-COV2 N-terminal MBP-tagged 3CL protease using DABCYL-KTSAVLQSGFRKME-EDANS as substrate measured upto 30 mins by FRET assay; parameters: species or system Severe acute respiratory syndrome coronavirus 2
[8] = target: T1, Angiotensin-converting enzyme 2; test: Inhibition of recombinant human ACE2 using MCA-Tyr-Val-Ala-Asp-Ala-Pro-Lys(DNP)-OH as substrate preincubated for 15 mins followed by substrate addition and measured upto 15 mins by fluorescence assay
[9] = Inhibition of SARS-Cov2 N-terminal full-length MBP-tagged 3CL protease expressed in Escherichia coli using DABCYL-KTSAVLQSGFRKME-EDANS as substrate preincubated for 30 mins followed by substrate addition and measured after 3 hrs by fluorescence assay; parameters: species or system Severe acute respiratory syndrome coronavirus 2

Row | Structure (SMILES) | CAC (Sus scrofa [1]) [µM] | IC50 [2] [µM] | Activity (Sus scrofa [3]) [%] | IC50 [4] [µM] | IC50 [5] [µM] | IC50 [6] [µM] | IC50 [7] [µM] | IC50 [8] [µM] | IC50 [9] [µM]
1 | Cc1cc(O)c2c(=O)c3c(O)cc(O)c4c5c(O)cc(O)c6c(=O)c7c(O)cc(C)c8c1c2c(c34)c(c78)c65 [HYPERICIN] | 0.3 | 19.3 | 83 | 0.15 | – | – | – | – | –
2 | Cc1c(C)c2c(c(C)c1O)CCC(C)(CCCC(C)CCCC(C)CCCC(C)C)O2 (stereo not drawn) [alpha-TOCHOPHEROL] | 1.5 | – | 69 | 0.079 | – | – | – | – | –
3 | O=C1C=C2CC3(O)COc4c(ccc(O)c4O)C3=C2C=C1O (stereo unspecified) [HEMATEIN] | 123 | – | 24 | 7.6 | 10 | > 200 | – | – | –
4 | COC(=O)C1=C(C)NC(C)=C(C(=O)OCCN2CCN(C(c3ccccc3)c3ccccc3)CC2)C1c1cccc([N+](=O)[O-])c1 (stereo unspecified) [MANIDIPINE 6300] | 2.8 | – | 92 | 2 | – | > 100 | – | – | –
5 | Oc1c(I)cc(Cl)c2cccnc12 [CLIOQUINOL] | – | – | 57 | 4.3 | – | – | – | – | –
6 | O=C(O)c1ccc(N2C(=O)/C(=C\c3ccc(-c4ccc([N+](=O)[O-])cc4)o3)C=C2c2ccccc2)cc1 | 6.2 | – | 75 | 0.36 | – | 100 | 18.3 | – | –
7 | c1ccc(-c2ccc(C(c3ccccc3)n3ccnc3)cc2)cc1 (stereo unspecified) [BIFONAZOLE] | – | – | – | 17 | – | – | – | – | –
8 | Brc1c(Br)c(Br)c2[nH]nnc2c1Br [TETRABROMOBENZOTRIAZOLE] | – | – | 61 | 14.6 | – | – | 4 | – | –
9 | COc1ccc(-c2ccc3cc(C(=O)O)ccc3c2)cc1C12CC3CC(CC(C3)C1)C2 | 9.2 | – | 77 | 14 | – | – | – | – | –
10 | C[C@@H](NCCCc1cccc(C(F)(F)F)c1)c1cccc2ccccc12 | 53 | – | 81 | 74 | – | – | – | 28.2 | –
11 | COC(=O)C1=C(C)NC(C)=C(C(=O)OC(C)(C)CN(C)CCC(c2ccccc2)c2ccccc2)C1c1cccc([N+](=O)[O-])c1 (stereo unspecified) [LERCANIDIPINE] | 4 | – | 95 | 2.2 | – | > 200 | – | – | –
12 | Cc1cc2c(C(C)C)c(O)c(O)c(C=O)c2c(O)c1-c1c(C)cc2c(C(C)C)c(O)c(O)c(C=O)c2c1O [GOSSYPOL] | 34 | – | 92 | 0.82 | – | > 200 | – | – | 39.8
13 | Cc1cc(-c2ccc(/N=N/c3ccc4c(S(=O)(=O)O)cc(S(=O)(=O)O)c(N)c4c3O)c(C)c2)ccc1/N=N/c1ccc2c(S(=O)(=O)O)cc(S(=O)(=O)O)c(N)c2c1O [EVANS BLUE] | – | – | 64 | 0.01 | – | – | – | – | –
14 | C/C(=C\c1ccc(C(=O)O)cc1)c1ccc2c(c1)C(C)(C)CCC2(C)C | 5.2 | – | 83 | 4.4 | – | > 200 | – | – | 35.5
15 | COc1c2ccc(-c3ccccc3)oc-2cc(=O)c1C [DRACORHODIN] | 22 | – | 86 | 7.7 | – | – | – | – | –
16 | O=c1c(O)c(-c2cc(O)c(O)c(O)c2)oc2cc(O)cc(O)c12 [MYRICETIN] | 7.4 | – | – | – | 10 | – | – | – | –
17 | Cc1cc(O)c2c(c1)C(=O)c1cc(O)cc(O)c1C2=O [EMODIN] | 6 | – | – | 12.7 | – | – | – | – | –
18 | O=C(O)c1cccc(CN2C(=O)/C(=C(\c3ccccc3)c3ccc(Cl)cc3)c3ccccc32)c1 | 49 | – | 22 | 24 | – | > 200 | – | – | 35.5
19 | CC(C)(C)[C@H]1CC[C@H](CC2=C(O)C(=O)c3ccccc3C2=O)CC1 [BUPARVAQUONE] | 32 | – | 90 | 8.2 | – | – | – | – | –
20 | CC(C)=CC[C@@H](O)C1=CC(=O)c2c(O)ccc(O)c2C1=O | 7.7 | – | 92 | – | – | – | – | – | –
21 | Cc1c(-c2ccc(O)cc2)n(Cc2ccc(OCCN3CCCCCC3)cc2)c2ccc(O)cc12 | – | – | 70 | – | – | – | – | – | –
22 | O=C1c2c(O)cccc2Cc2cccc(O)c21 [ANTHRALIN] | 4.5 | – | 93 | 2.5 | – | – | – | – | –
